Measured values as given in publication PMC7616001 (Journal of medicinal chemistry, 2022).

Key:
HeLa [1] = assay: 24 h MTT assay, HeLa cells; format: cell-based, human; conditions: read-out: IC50/24h
Method in brief: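 HeLa in DMEM with 10% FBS and 1% penicillin/streptomycin, 3 × 10^3 cells/well, grown overnight. Fresh DMSO stocks (Ru content confirmed by ICP‑MS) serially diluted in medium; final DMSO ≤0.1%. 24 h exposure, then MTT 0.5 mg/mL for 3 h. Formazan dissolved in DMSO, A570 read and normalised to untreated wells. IC50 taken from dose–response curves; ≥3 independent experiments of 3 or 6 replicates.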

HeLa [2] = assay: 72 h crystal violet; format: cell-based, human
Method in brief: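 Seeding and dosing as for MTT: 3 × 10^3 cells/well, overnight, final DMSO ≤0.1%, 72 h exposure. Wells washed with PBS and fixed in 4% paraformaldehyde for 15 min. Crystal violet stained, dried, dissolved in 96% ethanol and A570 read. IC50 derived from dose–response curves.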

[3] = test system: O2•− radicals in HeLa cells; assay: Flow cytometric quantification of superoxide radicals with DHE probe; format: cell-based, human; conditions: 10 μM, 4 h
Method in brief: (§1)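 HeLa seeded at 0.75 × 10^6 cells per six‑well plate well, grown overnight, then treated 4 h at 10 μM. Cells trypsinised, washed with ice‑cold PBS and spun at 1200 rpm, 5 min, 4 °C. Probe‑stained cells analysed by flow cytometry, approximately 20,000 cells per sample.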

[4] = test system: mitochondria of HeLa cells; assay: Metal content in isolated mitochondria, ICP-MS; format: cell-based, human; conditions: 20 μM, 24 h
[5] = Reversible aquation and anation by 1H NMR; format: physicochemical; conditions: DMSO/D2O without NaCl, within 10 min
Method in brief: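 1H NMR in DMSO/D2O. At 10 min, 666 mM NaCl in D2O added to give 100 mM NaCl in DMSO/D2O (85:15 v/v). Spectra recorded at regular intervals up to 60 min.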

[6] = test system: RIP1 and RIP3 in HeLa cells; assay: Western blot of necroptosis marker proteins; format: cell-based, human; conditions: 24 h
Method in brief: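 Western blot for RIP1/RIP3: about 2 × 10^6 HeLa cells at 80–90% confluency were given test compound (10, 20, 40 μM) for 24 h, with shikonin as a reference necroptosis inducer. Cells were lysed in RIPA with protease inhibitors and run on 10/12% SDS-PAGE, then transferred to PVDF. Membranes were blocked in 2% milk, probed with primary antibody (1:1000, overnight, 4 °C), then with HRP secondary antibody (0.75:1000).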

[7] = Stability in DMSO and aqueous media by 1H NMR; format: physicochemical; conditions: up to 48 h
Method in brief: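 About 2 mM test compound in DMSO-d6 was mixed with 666 mM NaCl in D2O to give 100 mM NaCl final in DMSO/D2O (85/15, v/v). 1H NMR spectra were recorded at regular intervals up to 48 h.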

[8] = test system: zebrafish sub-intestinal venous plexus (SIVP) angiogenesis; assay: Zebrafish SIVP angiogenesis model; format: in vivo, zebrafish (Danio rerio); conditions: 20/30/40 μM from 26 hpf, imaged at 72 hpf
Method in brief: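 Test compound stock 5 mM in DMSO, diluted in E3 to final 20, 30 or 40 μM; DMSO vehicle at 10 μL/mL E3. Four 26 hpf Tg(etv2:EGFP) embryos per 1 mL. Raised to 72 hpf at 28 °C for confocal analysis of the sub‑intestinal venous plexus.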

[9] = test system: HO• radicals in HeLa cells; assay: Flow cytometric quantification of hydroxyl radicals with HPF probe; format: cell-based, human; conditions: 10 μM, 4 h
Method in brief: as §1

[10] = test system: mitochondria of HeLa cells; assay: Mitochondrial morphology, confocal imaging of mito-GFP HeLa cells; format: cell-based, human; conditions: 1/2 × IC50/24h (20 μM)
A2780cis = assay: MTT assay, 72 h continuous exposure, cisplatin-resistant A2780Cis cells; format: cell-based, human
Method in brief: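 Ovarian lines grown in RPMI with 10% FBS and 1% penicillin/streptomycin; A2780Cis kept on 2 μM cisplatin 3 days each week. HeLa grown in DMEM with the same supplements. 3 × 10^3 cells/well, overnight, then serial dilutions of DMSO stocks (final DMSO ≤0.1%); cisplatin stock in PBS. 72 h continuous exposure, MTT 0.5 mg/mL 3 h, formazan in DMSO, A570 normalised to untreated. IC50 from curves; ≥3 independent experiments.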

HeLa cells = assay: Intracellular distribution between nucleus and cytoplasm, ICP-MS; format: cell-based, human; conditions: 10 μM, 24 h exposure
Method in brief: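 5 × 10^6 HeLa per 100 mm plate, grown overnight. Exposed 24 h to 10 μM test compound, with 10 μM cisplatin as comparator. PBS‑washed, trypsinised, counted. Nuclear and cytoplasmic fractions isolated with a commercial kit. Protein measured by BCA assay, metal by ICP‑MS. Three experiments of ≥3 replicates.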

[11] = Octanol-water partition coefficient, shake-flask method; format: physicochemical; conditions: 100 mM NaCl, 37 °C, Ru by ICP-MS
Method in brief: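 Shake‑flask partition. Octanol‑saturated water and water‑saturated octanol prepared beforehand by shaking a 1:1 octanol/water mixture for 24 h, then separating the layers.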

[12] = test system: MEF-Bax/Bak^+/+ and MEF-Bax/Bak^−/− cell lines; assay: Cytotoxicity in MEF-Bax/Bak+/+ versus MEF-Bax/Bak−/− cells; format: cell-based, murine

## Cc1ccc(C(C)C)cc1.O=C(C=C([O-])C(F)(F)F)[c-]1cccc1.[Cl-].[Fe+2].[Ru+2].c1cc[cH-]c1 [Compound 1, [(η^6-p-cymene)Ru(1,1,1-trifluoro-4-oxo-4-ferrocenyl-but-2-en-2-olate)Cl]]
HeLa [1]
  IC50: 38 ± 3 µM
HeLa [2]; HeLa and A2780, 72 h
  IC50 from CV assay compared to IC50 from MTT assay: ~ 3 fold
HeLa [2]; read-out: IC50 (CV assay) HeLa, 72 h CV assay
  IC50: 4.4 ± 1.7 µM
[3]
  level of O2•− radicals relative to untreated control: ~ 19 fold
[4]
  Ru in mitochondria relative to Pt in mitochondria of cisplatin-treated cells: ~ 4 fold
[5]
  fraction aquated: ~ 95%
[6]
  expression level of RIP1 and RIP3: increased the expression level of RIP1 and RIP3
[7]
  stability in DMSO: no change was detected in the ^1H NMR spectrum up to 48 h
  stability in DMSO-d6/D2O containing 100 mM NaCl: no significant spectral changes were observed up to 48 h
[8]
  effect on SIVP angiogenesis (SIVP area, number of compartments): dose-dependent antiangiogenic effects
[9]
  level of HO• radicals relative to untreated control: ~ 7 fold
[10]
  mitochondrial morphology: rounded and punctate
A2780cis; RF = IC50 in A2780Cis/IC50 in A2780
  RF (A2780): 1.2
A2780cis; read-out: IC50 A2780cis, 72 h continuous exposure, MTT assay
  IC50: 3.1 ± 0.1 µM
HeLa cells
  metal content in nuclear fraction relative to cytoplasmic fraction: ~ 2.5 times
[11]
  log P: 1.1 ± 0.1
[12]
  IC50 in MEF-Bax/Bak^−/− compared to MEF-Bax/Bak^+/+ cells: statistically similar
